Screening results: PubChem BioAssay, several laboratories
MPTP inh = inhibitors of mitochondrial permeability transition pore; isolated mouse mitochondria, Ca2+ swelling absorbance, 30 min; inhibition, % at 10 µM; actives 1.4% (n = 360,000); AID 602449;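 active = inhibition of 50% or more, scaled per plate between neutral and stimulator controls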
SKN-1 inh = blocks SKN-1 activity in C. elegans; C. elegans VP596 Pgst-4::GFP/RFP ratio, acrylamide-induced, 24 h; inhibition, % at 21.8 µM; actives 0.49% (n = 360,000);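 active = interference check ratio from 0.5 to 1.5 plus GFP to RFP signal ratio inhibition reaching or exceeding a fixed threshold, cut at about 30% in these data, passing the limit was not always enough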
NR3A LBD binder = modulators (binders) of human NR3A ligand-binding domain; Tm shift relative to glycine control, % at 25 µM; NR3A LBD differential scanning fluorimetry, Tm shift; 0% = protein alone, 100% = glycine-bound protein; actives 2.5% (n = 340,000);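 active = melting temperature shift of at least 10% of the positive control shift, at one fixed dose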
ADAM17 inh = inhibitors of human ADAM17; recombinant ADAM17, EDANS/DABCYL FRET peptide cleavage; actives 0.83% (n = 370,000); P78536; inhibition, % at 6.95 µM;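 active = inhibition above the mean of compounds lying between control limits plus 3 SD, set per campaign, cut at about 8.5% in these data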
ADAM10 inh = inhibitors of human ADAM10; O14672; actives 0.62% (n = 370,000); inhibition, % at 7 µM; AID 720582; recombinant ADAM10, EDANS/DABCYL FRET peptide cleavage, 3 h;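 active = inhibition above a per-campaign cutoff equal to the mean of compounds falling between control-based bounds plus 3 SD, cut at about 20% in these data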
Target sequence (O14672 214-748 limits assumed): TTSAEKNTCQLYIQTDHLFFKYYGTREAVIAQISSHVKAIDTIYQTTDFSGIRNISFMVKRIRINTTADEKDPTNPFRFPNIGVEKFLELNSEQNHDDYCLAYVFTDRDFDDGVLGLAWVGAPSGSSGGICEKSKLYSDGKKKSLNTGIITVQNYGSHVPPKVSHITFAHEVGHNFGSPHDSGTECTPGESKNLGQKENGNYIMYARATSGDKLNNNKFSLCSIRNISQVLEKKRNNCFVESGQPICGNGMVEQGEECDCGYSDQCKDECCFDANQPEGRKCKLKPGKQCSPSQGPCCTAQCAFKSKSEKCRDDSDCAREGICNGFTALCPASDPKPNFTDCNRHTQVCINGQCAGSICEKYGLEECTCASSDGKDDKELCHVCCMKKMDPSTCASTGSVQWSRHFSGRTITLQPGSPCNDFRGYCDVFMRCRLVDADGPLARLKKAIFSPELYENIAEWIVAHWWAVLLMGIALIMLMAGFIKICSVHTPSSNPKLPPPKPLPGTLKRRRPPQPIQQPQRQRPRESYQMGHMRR
MT1-MMP act inh = MT1-MMP (human) activation inhibition; HT1080 RFP-PRO-GFP cells, GFP/RFP ratio fluorescence, overnight; percent of plate control window, DMSO zero; GFP/RFP ratio change, % at 20 µM; actives 0.061% (n = 360,000);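 active = GFP/RFP ratio change of at least 30% with cell ATP level not reduced by more than half and red fluorescence within 50% of control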
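Read-out: GFP/RFP fluorescence ratio; Test system: RFP-PRO-GFP reporter HT1080 cells; Compound dosing: single-point 20 µM compound, 1% DMSO; Times: overnight compound exposure at 37 °C.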
Rh123 counter = Rhodamine 123 counter-screen of mitochondrial pore hits | shares compounds with MPTP inh | isolated mitochondria, membrane potential, Rhodamine 123 fluorescence | inhibition, % at 10 µM | actives 78% (n = 5,000); in the data active = inhibition above about 22%
MPTP abs DR = dose response confirmation of mitochondrial permeability transition pore inhibitors; actives 58% (n = 780); AID 651561; IC50, µM; isolated mitochondria swelling, absorbance; shares compounds with MPTP inh; in the data active = IC50 below about 20 µM
MPTP cs DR = MPTP inhibitor counter-screen activity, dose response | shares compounds with MPTP inh | isolated mitochondria counterscreen, fluorescence read-out | IC50, µM | actives 49% (n = 780) | AID 651564; in the data active = IC50 below about 80 µM
Each line names hits and unclear results; the compound was inactive in the other large screens (follow-up assays come after a bar, where shown). Compounds with a hit are over-represented: about 4.7% of the library has one in this group of screens.

Fc1ccc(NC(=S)Nc2ccccc2Cl)cc1	none
CCCCNC(=O)C[C@H]1C[C@@]2(C(=O)OC)C(=C[C@H](C(C)(C)C)O[C@@H]2C)N(Cc2ccco2)C1=O	none (no result: MPTP inh, SKN-1 inh, NR3A LBD binder, MT1-MMP act inh)
COC(=O)C1CCN(Cc2ccc(OCCCN3CCN(c4ccc([N+](=O)[O-])cc4)CC3)cc2)CC1	MPTP inh 96 | Rh123 counter 82
CCOC(=O)c1sc(NC(=O)Nc2ccc(F)cc2)nc1C	MPTP inh 73.2 | Rh123 counter 84.3
O=C(Nc1ccc([N+](=O)[O-])cc1)Nc1ccon1	MPTP inh 57.7 | Rh123 counter 98.5
CCCCOCCCNC(=O)C[C@@H]1C[C@@]2(C(=O)OC)CCCCC=C2N(Cc2ccco2)C1=O	none (no result: NR3A LBD binder)
O=C(Cc1nc2ccccc2[nH]1)c1cccc([N+](=O)[O-])c1	MPTP inh 91 | Rh123 counter 79
CCSC1=N/C(=C\c2ccccc2)C(=O)N1c1ccc(OC)cc1	none
COC(=O)c1ccc(NC(=O)Nc2ccc(F)cc2)cc1	MPTP inh 63.5, NR3A LBD binder 18.2 | Rh123 counter 96.5
Cc1ccc(NC(=O)c2ccc(NCCCN3CCC(C)CC3)c([N+](=O)[O-])c2)c(C)c1	none
CC(C)c1cccc(C(C)C)c1NC(=S)Nc1cccc(Cl)c1	MPTP inh 88 | Rh123 counter 90
COc1ccccc1C(=O)NC(=O)COC(=O)Cc1n[nH]c(=O)c2ccccc12	none
Cc1ccc(Nc2nc(NCCCN3CCOCC3)nc(N)c2[N+](=O)[O-])cc1C	MPTP inh 67 | Rh123 counter inactive | MPTP abs DR inactive | MPTP cs DR inactive
COc1ccc(NS(=O)(=O)c2ccc(N3CCOCC3)c(NC(=O)c3cccc(F)c3)c2)cc1	none
CCN1/C(=C/c2cc[n+](C)cc2)C=Cc2cc(C)ccc21	MPTP inh 66.9 | Rh123 counter 70.0
C[C@H](CO)N1C[C@H](C)[C@@H](CN(C)Cc2ccncc2)Oc2c(NC(=O)c3ccncc3)cccc2C1=O	none
Oc1ccc(N=Cc2ccc(O)c(O)c2)cc1	none (no result: ADAM17 inh, ADAM10 inh)
Cc1nc(NC(C)C)c2oc3ccccc3c2n1	none
Cc1ccc(/C=C2/SC(=S)N(CCCC(=O)Nc3cc([N+](=O)[O-])ccc3O)C2=O)cc1	MPTP inh 64 | Rh123 counter inactive | MPTP abs DR 4.6 | MPTP cs DR <2.5
CCN(CC)c1ccc(S(=O)(=O)N2CCOCC2)cc1NC(=O)COC(=O)/C=C/c1ccc(O)c(OC)c1	none
Cc1cc(Cn2nnc3ccccc32)c(O)c(C(C)(C)C)c1	MPTP inh 52.9 | Rh123 counter 94.0
CCCCN1C(=N)N([C@@H](C)CN2CCC[C@H]2CN2C(N)=NC[C@H]2CC(C)C)C[C@H]1Cc1ccccc1	MPTP inh 67.1 | Rh123 counter inactive | MPTP abs DR 9.03 | MPTP cs DR inactive
COC(=O)[C@]12C[C@H](CC(=O)NCc3cccc(C(F)(F)F)c3)C(=O)N(CCc3ccc(OC)c(OC)c3)C1=C[C@H](C(C)(C)C)O[C@@H]2C	none (no result: MPTP inh, SKN-1 inh, NR3A LBD binder, MT1-MMP act inh)
Cc1ccc(OCCC(=O)OCC(=O)N2CCN(S(=O)(=O)c3ccc(Cl)cc3)CC2)cc1	none (no result: NR3A LBD binder)
S=C(NCCc1ccccn1)Nc1cc(Cl)cc(Cl)c1	MPTP inh 60.1 | Rh123 counter 77.1
CCC(=O)N1CCC2(CC1)Oc1ccc(F)cc1C(=O)C21CC(c2ccc(Cl)cc2)=NO1 (configuration not stated)	none
CCOC(=O)CC(=O)CSc1nc(CC)c(C)cc1C#N	none
CN(C)c1ccc(/C=C/C=C2/SC(=S)N(c3ccccc3)C2=O)cc1	MPTP inh 58 | Rh123 counter inactive
O=c1oc2ccccc2c(Nc2cccc3ccccc23)c1[N+](=O)[O-]	MPTP inh 66.8 | Rh123 counter 79.5
O=C(Nc1ccc(Cl)cc1)c1cnc(-c2ccccc2)nc1-c1ccccc1	MPTP inh 73 | Rh123 counter 36
Cc1ccccc1NC(=O)NCCc1ccc(Cl)cc1	none
FC(F)(F)c1cnc(NNC(=S)Nc2ccccc2Cl)c(Cl)c1	MPTP inh 54.6 | Rh123 counter 89.1
CCOC(=O)c1ccc(NC(=O)Nc2ccc(OC)c(OC)c2)cc1	MPTP inh 64.6, NR3A LBD binder 16.1 | Rh123 counter 69.0
Cc1ccccc1N=Nc1c(C)[nH]n(C(N)=S)c1=O	none
Cc1ccc(C)c(S(=O)(=O)C(C#N)c2nc3ccccc3nc2N2CCCC2)c1 (configuration not stated)	none
O=C(NC(=S)Nc1ccccc1N1CCN(C(=O)c2ccccc2)CC1)c1cccs1	none
CC(C)[C@H](NC(=O)OC(C)(C)C)c1nnc(SCC(=O)Nc2ccc(Br)cc2)o1	MPTP inh 82 | Rh123 counter 53
O=C(CSc1nc2nc(-c3cccs3)cc(C(F)(F)F)c2c(=O)[nH]1)Nc1ccc(F)c(F)c1	MPTP inh 76.4, NR3A LBD binder 35.1 | Rh123 counter 50.3
N/C(=N\N=C\c1ccc2c(c1)OCO2)SC1CC(=O)N(c2ccc(C(=O)O)cc2)C1=O (configuration not stated)	none
C[C@H](NC(=O)c1ncn2c1C(=O)NC[C@H]2C)c1ccccc1	none (no result: NR3A LBD binder)
Cc1nn(C(=O)c2c(-c3ccccc3)noc2C)c(C)c1N=Nc1cc(C(F)(F)F)cc(C(F)(F)F)c1	none
O=[N+]([O-])c1cccc(S(=O)(=O)NCc2ccncc2)c1	MPTP inh 82 | Rh123 counter 60
OC(CNCCC(c1ccccc1)c1ccccc1)COc1ccccc1 (configuration not stated)	MPTP inh 77 | Rh123 counter inactive | MPTP abs DR 2.9 | MPTP cs DR 18
COc1ccccc1CNC(=O)C1(C)CCCCN1C (configuration not stated)	none (no result: NR3A LBD binder)
Cc1[nH]c2ccc(F)cc2c1CCN(Cc1cccnc1)C(=S)NC(C)(C)C	none
COC(=O)c1ccc2nc(C3CCCCC3)c(Cc3ccccc3C(F)(F)F)n2c1	none (no result: NR3A LBD binder)
